Like-named read-outs stand apart in the source and are kept apart here.

For orientation: Emax means the maximal effect, on the per cent scale that the assay sets.

Series [1] addresses T1, NTR1 (Homo sapiens, UniProt P30989). Nature of the series: β-Arrestin2-GFP NTR1 high content assay. Format: cell-based.
Target sequence in this assay (P30989 whole entry, species assumed): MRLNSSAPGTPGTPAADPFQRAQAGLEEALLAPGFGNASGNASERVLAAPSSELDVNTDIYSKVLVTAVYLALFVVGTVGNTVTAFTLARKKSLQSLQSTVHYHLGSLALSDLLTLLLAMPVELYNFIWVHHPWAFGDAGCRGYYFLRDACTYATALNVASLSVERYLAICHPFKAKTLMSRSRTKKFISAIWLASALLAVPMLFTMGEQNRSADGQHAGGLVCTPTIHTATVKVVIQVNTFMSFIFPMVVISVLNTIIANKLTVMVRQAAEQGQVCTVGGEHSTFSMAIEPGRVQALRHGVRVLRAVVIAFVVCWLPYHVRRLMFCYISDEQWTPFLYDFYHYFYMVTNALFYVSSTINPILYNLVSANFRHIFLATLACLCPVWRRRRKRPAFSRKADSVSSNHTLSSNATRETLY
In series [2] the target is T1, NTR1. Particulars: cited from earlier work.
Target sequence in this assay (P30989 whole entry, species assumed): as above
The target in series [3] is T2, NTR2 (Homo sapiens, UniProt O95665). Put plainly: NTR2 counterscreen, same high-content β-arrestin format. Format: cell-based. The settings on record: high-content assay format.
Target sequence in this assay (O95665 whole entry, species assumed): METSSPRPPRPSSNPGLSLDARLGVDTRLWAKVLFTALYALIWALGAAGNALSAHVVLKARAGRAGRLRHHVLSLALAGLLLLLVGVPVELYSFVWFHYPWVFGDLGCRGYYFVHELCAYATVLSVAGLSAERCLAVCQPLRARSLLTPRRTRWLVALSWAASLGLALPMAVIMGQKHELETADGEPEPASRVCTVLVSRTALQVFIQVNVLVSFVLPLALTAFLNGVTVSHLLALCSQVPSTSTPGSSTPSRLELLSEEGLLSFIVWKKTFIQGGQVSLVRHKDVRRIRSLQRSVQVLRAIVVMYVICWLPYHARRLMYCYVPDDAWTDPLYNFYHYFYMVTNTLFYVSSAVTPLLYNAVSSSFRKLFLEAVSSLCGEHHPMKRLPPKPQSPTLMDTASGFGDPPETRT
For series [4], the target named is T1, NTR1. Nature of the series: Ca2+ flux assay. In kind it is cell-based. On the technique in general: A change in cytosolic calcium serves as a functional read-out for many receptors and channels.
Target sequence in this assay (P30989 whole entry, species assumed): as the sequence (P30989 whole entry, species assumed) above
For series [5], the target named is T1, NTR1. Put plainly: [125I]-NT radioligand binding to cell membranes. The settings on record: [125I]-NT 0.02 nM, increasing concentrations of compound.
Target sequence in this assay (P30989 whole entry): as the sequence (P30989 whole entry, species assumed) above
The target of series [6] is T2, NTR2. Put plainly: [125I]-NT radioligand binding to cell membranes. Particulars: [125I]-NT 0.02 nM.
Target sequence in this assay (O95665 whole entry): as the sequence (O95665 whole entry, species assumed) above
The target in a further series is mouse NTR (Mus musculus, UniProt O88319). Put plainly: [125I]-NT radioligand binding to cell membranes. The settings on record: [125I]-NT 0.02 nM.
The target of the next series is GPR35 (Homo sapiens, UniProt Q9HC97). Put plainly: GPCR cross reactivity, high-content assay format. In kind it is cell-based.
The next series deals with GPR55 (Homo sapiens, UniProt Q9Y2T6). Nature of the series: GPCR cross reactivity, high-content assay format. Format: cell-based.
The next series concerns the target K-opioid (Homo sapiens, UniProt P41145). Nature of the series: GPCR cross reactivity, high-content assay format. Format: cell-based.
The subject of series [7] is dopamine transporter knockout (DAT−/−) mice. Nature of the series: Open field locomotor activity in dopamine transporter knockout mice. Particulars: 2 hr post-treatment. In kind it is in vivo, mouse. The gist of the method:
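Male and female DAT KO mice on a C57BL/6J background, 12–24 wk, 18–30 g, age- and sex-matched, randomised, tested early in the light cycle. After 30 min open-field acclimation, dosed at 10 ml/kg i.p. (vehicle 4% DMSO in saline) or p.o. as HCl salt in distilled water (after 5 daily water-gavage habituations). Infrared beam-break horizontal distance in 5-min bins; total summed 30–150 min.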

A short description of series [8]: Adverse effects in dosed animals. In kind it is in vivo. Particulars: animals dosed in the DAT knockout mouse study.

Sequence of GPR55 (Q9Y2T6 whole entry, species assumed): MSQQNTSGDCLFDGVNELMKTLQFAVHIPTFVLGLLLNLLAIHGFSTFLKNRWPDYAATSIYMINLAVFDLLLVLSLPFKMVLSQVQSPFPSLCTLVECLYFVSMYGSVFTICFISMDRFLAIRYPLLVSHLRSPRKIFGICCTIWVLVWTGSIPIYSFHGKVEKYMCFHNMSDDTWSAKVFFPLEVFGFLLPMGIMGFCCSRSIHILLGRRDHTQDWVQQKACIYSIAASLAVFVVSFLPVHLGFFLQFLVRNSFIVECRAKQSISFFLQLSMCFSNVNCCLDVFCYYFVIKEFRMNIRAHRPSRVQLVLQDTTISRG
Sequence of K-opioid (P41145 whole entry): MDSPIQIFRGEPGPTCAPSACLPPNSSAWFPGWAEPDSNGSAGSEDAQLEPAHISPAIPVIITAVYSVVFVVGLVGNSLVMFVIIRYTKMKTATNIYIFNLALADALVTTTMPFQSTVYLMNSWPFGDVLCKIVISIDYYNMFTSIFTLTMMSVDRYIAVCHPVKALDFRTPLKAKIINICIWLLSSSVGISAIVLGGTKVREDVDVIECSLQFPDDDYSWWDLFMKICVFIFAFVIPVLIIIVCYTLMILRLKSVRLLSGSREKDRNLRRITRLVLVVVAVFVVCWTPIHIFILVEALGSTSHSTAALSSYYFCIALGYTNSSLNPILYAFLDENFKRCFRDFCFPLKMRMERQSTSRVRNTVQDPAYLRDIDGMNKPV
Sequence of mouse NTR (O88319 whole entry): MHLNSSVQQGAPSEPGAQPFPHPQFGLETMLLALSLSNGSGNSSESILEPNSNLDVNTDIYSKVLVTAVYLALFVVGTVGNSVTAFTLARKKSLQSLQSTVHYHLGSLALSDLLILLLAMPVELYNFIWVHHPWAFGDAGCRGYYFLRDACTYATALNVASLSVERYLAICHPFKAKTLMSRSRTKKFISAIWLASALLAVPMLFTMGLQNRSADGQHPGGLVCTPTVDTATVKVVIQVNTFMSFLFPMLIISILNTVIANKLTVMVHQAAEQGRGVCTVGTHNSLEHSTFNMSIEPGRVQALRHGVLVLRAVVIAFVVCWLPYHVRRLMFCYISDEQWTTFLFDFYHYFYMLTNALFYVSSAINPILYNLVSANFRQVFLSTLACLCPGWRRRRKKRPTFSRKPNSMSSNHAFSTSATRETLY
Sequence of GPR35 (Q9HC97 whole entry, species assumed): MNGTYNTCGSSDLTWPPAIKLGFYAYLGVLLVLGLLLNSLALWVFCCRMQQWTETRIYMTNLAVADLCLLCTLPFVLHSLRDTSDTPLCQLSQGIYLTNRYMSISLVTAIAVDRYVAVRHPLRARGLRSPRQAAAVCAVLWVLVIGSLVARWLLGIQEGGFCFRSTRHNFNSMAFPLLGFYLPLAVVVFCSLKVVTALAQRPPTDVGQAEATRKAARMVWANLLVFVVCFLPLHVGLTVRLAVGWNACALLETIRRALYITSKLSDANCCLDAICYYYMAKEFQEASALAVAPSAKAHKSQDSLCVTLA

Turning to `COc1cc2nc(C3CC3)nc(C3CCN(c4ccccc4OC)CC3)c2cc1OC` [19a], at NTR1 [1] (relative to the EC100 (100 nM) of the NT(8–13) peptide control, average ± SEM (n=4 unless otherwise noted in parentheses)), the “EC50 (β-Arrestin2-GFP NTR1 potency)” value was “not active”.
`COc1cc2nc(C3CC3)nc(N3CCN(c4ccccc4OC)CC3)c2cc1OC` [compound 7]: on NTR1 [1], the Emax worked out at 100%. At NTR1 [2], the “activity in Ca2+ flux assay, compound alone” value was “no activity”.
In the case of `COc1ccccc1C1CCN(c2nc(C3(F)CC3)nc3ccc(N(C)CCO)cc23)CC1` [compound 18, 2-({2-(1-Fluoro-cyclopropyl)-4-[4-(2-methoxy-phenyl)-piperidin-1-yl]-quinazolin-6-yl}-methyl-amino)-ethanol], the “effect on the potency of NT in the NTR1 high-content (β-arrestin2-GFP) assay” value on NTR1 [1] (18 (SBI-553) 0.5−356 nM) is on record as “no effect”. The cross reactivity result at NTR2 [3], on GPR35, at GPR55 and on K-opioid was “no cross reactivity” throughout. Also, the “activity in Ca2+ flux assay, compound alone” value at NTR1 [4] (compound alone, without NT) was “no activity”. Also, at NTR1 [4] (rightward shift in the presence of 2.15 μM compound), the “shift of the NT EC50 in the Ca2+ flux assay” value is above 30 fold. Besides, the “enhancement of neurotensin peptide binding” value on NTR1 [5] is “significant enhancement”; on NTR2 [6] it was “but not human NTR2”; at mouse NTR, “significant enhancement”. For the same molecule, the “effect on basal hyperlocomotion” value is listed as “attenuated hyperlocomotion” in [7] (IP dosing, 12 mg/kg) and “attenuated hyperlocomotion” in [7] (PO dosing, 10, 30 or 100 mg/kg as the HCl salt). In [8], the “adverse effects in dosed animals” value was “did not show any adverse effects”.

The values are drawn from article PMC7003992 (Journal of medicinal chemistry, 2019).
